According to PMC3755765 (ChemMedChem, 2013):
pIC50: −log10 of the molar value. ≈ marks a conversion by molar mass, not a printed value. Where “and” joins values, the source holds several entries; their conditions need not be identical. Equal entries are not always repeated. Where two headings read alike, the source gives them in different places.

Experiments:
TgENR = molecular target: T1, TgENR (Toxoplasma gondii, UniProt Q6UCJ9); assay: TgENR enzyme assay; format: biochemical; settings: for Activity in the enzyme-based assay: purified TgENR; for inhibition at 1 µM: read-out: Cpd. conc. [1 μM]/% Inh.: percentage of inhibition of TgENR; for TgENR IC50 fold lower than that of analog 9c: 38 and 54 nM vs 130 nM
T1 sequence (Q6UCJ9 28-417): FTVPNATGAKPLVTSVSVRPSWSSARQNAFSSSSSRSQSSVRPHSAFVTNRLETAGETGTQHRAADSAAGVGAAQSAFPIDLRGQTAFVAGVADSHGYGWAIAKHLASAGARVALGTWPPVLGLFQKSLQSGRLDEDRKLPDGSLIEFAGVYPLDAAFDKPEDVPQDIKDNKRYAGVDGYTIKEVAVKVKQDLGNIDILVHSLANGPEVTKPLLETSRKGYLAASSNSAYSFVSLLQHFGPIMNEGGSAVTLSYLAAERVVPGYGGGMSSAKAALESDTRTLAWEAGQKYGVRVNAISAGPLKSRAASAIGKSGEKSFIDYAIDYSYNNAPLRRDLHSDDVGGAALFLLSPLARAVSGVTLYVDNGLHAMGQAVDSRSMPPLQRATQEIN

T. gondii tachyzoites = assay: Parasite tissue culture assay: inhibition of T. gondii tachyzoites in HFF; format: cell-based, Toxoplasma gondii; settings: for Activity in the parasite-based assay: T. gondii tachyzoites; for MIC50 / pIC50: Toxoplasma gondii
[1] = system: Human Foreskin Fibroblasts (HFF); assay: Toxicity for host cells; settings: for Parasite tissue culture assay HFF (HFF toxicity): human foreskin fibroblasts, highest concentration tested 10 μM
[2] = system: P. falciparum strain D6 (CDC/Sierra Leone); assay: Malaria SYBR Green I-based fluorescence assay, strain D6; format: cell-based; settings: Plasmodium falciparum, D6, 72 h, read-out: SYBR Green D6 IC50
Outline: (§1)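 Late-ring or early-trophozoite parasites at 0.3% starting parasitemia and 2% hematocrit were added to plates predosed with quadruplicate 12-point two-fold dilutions in DMSO (final […]), with mefloquine as reference. Plates were incubated 72 h at 37°C under 5% CO2/5% O2/90% N2, lysed with Tris/EDTA/Triton X/saponin buffer with SYBR Green I (final 10x), kept dark 24 h at RT, and read as RFU. A chloroquine batch control at 2000 ng/ml validated each run.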

[3] = system: P. falciparum strain TM91C235 (WRAIR, Thailand, chloroquine resistant); assay: Malaria SYBR Green I-based fluorescence assay, strain TM91C235; format: cell-based; settings: Plasmodium falciparum, 72 h, read-out: SYBR Green C235 IC50
Outline: as §1

[4] = 72 h, read-out: Parasite tissue culture assay MIC50

SMILES	inhibition at 1 µM (TgENR) [%]	Activity in the parasite-based assay (T. gondii tachyzoites)	MIC50 (T. gondii tachyzoites; [4]) [µM]	Parasite tissue culture assay HFF (HFF toxicity) [1] [µM]	further results
COc1cc(Cn2cc(CCO)nn2)ccc1Oc1ccc(Cl)cc1Cl [Compound 8d, 2-[1-[4-(2,4-Dichlorophenoxy)-3-methoxybenzyl]-1H-1,2,3-triazol-4-yl]ethanol]	12	lack of activity	> 10	> 10	Activity in the enzyme-based assay (TgENR): lack of activity
CCCCc1cn(Cc2ccc(Oc3ccc(Cl)cc3Cl)c(O)c2)nn1 [Compound 9a, 5-[(4-Butyl-1H-1,2,3-triazol-1-yl)methyl]-2-(2,4-dichlorophenoxy)phenol]	94	inactive	> 10	> 10	pIC50 (TgENR): 7.42; TgENR IC50 fold lower than that of analog 9c (TgENR): approximately 3 fold
Oc1cc(Cn2cc(-c3ccccc3)nn2)ccc1Oc1ccc(Cl)cc1Cl [Compound 9b, 2-(2,4-Dichlorophenoxy)-5-[(4-phenyl-1H-1,2,3-triazol-1-yl)methyl]phenol]	93	inactive	> 10	> 10	pIC50 (TgENR): 7.27; TgENR IC50 fold lower than that of analog 9c (TgENR): ~2 fold
Oc1cc(Cn2ccnn2)ccc1Oc1ccc(Cl)cc1Cl [Compound 9c, 2-(2,4-Dichlorophenoxy)-5-(1H-1,2,3-triazol-1-ylmethyl)phenol]	93		10 (≈ 3.36 µg/mL)	>10	pIC50 (TgENR): 6.89; IC50 [2]: 4.71 µM and 1.58 µg/mL; IC50 [3]: > 2 µg/mL
CCCCc1cn(Cc2ccc(Oc3ccc(Cl)cc3O)c(Cl)c2)nn1 [Compound 16a, 2-[4-[(4-Butyl-1H-1,2,3-triazol-1-yl)methyl]-2-chlorophenoxy]-5-chlorophenol]	90		0.25 (≈ 0.0981 µg/mL)	>10	TgENR IC50 fold higher than that of 16c (TgENR; 43 vs 26 nM): 1.6 fold; pIC50 (T. gondii tachyzoites; read-out: IC50 (MIC50) against Toxoplasma gondii tachyzoites): 6.60; Toxicity to the host cells [1]: without apparent toxicity to the host cells
Oc1cc(Cl)ccc1Oc1ccc(Cn2cc(-c3ccccc3)nn2)cc1Cl [Compound 16b, 5-Chloro-2-[2-chloro-4-[(4-phenyl-1H-1,2,3-triazol-1-yl)methyl]phenoxy]phenol]	82	activity comparable to or better than that of triclosan	1 (≈ 0.412 µg/mL)	>10	
CCCCc1cc(-c2ccc(Oc3ccc(Cl)cc3Cl)c(O)c2)no1 [Compound 20a, 5-(5-Butyl-1,2-oxazol-3-yl)-2-(2,4-dichlorophenoxy)phenol]	59	completely inactive	> 10	> 10	Activity in the enzyme-based assay (TgENR): completely inactive
Oc1cc(-c2cc(-c3ccccc3)on2)ccc1Oc1ccc(Cl)cc1Cl [Compound 20b, 2-(2,4-Dichlorophenoxy)-5-(5-phenyl-1,2-oxazol-3-yl)phenol]	40	completely inactive	> 10	> 10	Activity in the enzyme-based assay (TgENR): completely inactive
C[Si](C)(C)c1cc(-c2ccc(Oc3ccc(Cl)cc3Cl)c(O)c2)no1 [Compound 20c, 2-(2,4-Dichlorophenoxy)-5-[5-(trimethylsilyl)-1,2-oxazol-3-yl]phenol]	25		7 (≈ 2.76 µg/mL)	> 10	
CCCCc1cc(-c2ccc(Oc3ccc(Cl)cc3O)c(Cl)c2)no1 [Compound 24a, 2-[4-(5-Butyl-1,2-oxazol-3-yl)-2-chlorophenoxy]-5-chlorophenol]	92		8 (≈ 3.03 µg/mL)	>10	pIC50 (TgENR): 7.74
Oc1cc(Cl)ccc1Oc1ccc(-c2cc(-c3ccccc3)on2)cc1Cl [Compound 24b, 5-Chloro-2-[2-chloro-4-(5-phenyl-1,2-oxazol-3-yl)phenoxy]phenol]	88		10 (≈ 3.98 µg/mL)	>10	pIC50 (TgENR): 7.55
N#Cc1ccc(Oc2ccc(Cl)cc2Cl)c(O)c1 [Compound 27, 4-(2,4-Dichlorophenoxy)-3-hydroxybenzonitrile]	97		2 (≈ 0.56 µg/mL)	> 10	
O=C(Nc1ccccc1)c1ccc(Oc2ccc(Cl)cc2Cl)c(O)c1 [Compound 30a, 4-(2,4-Dichlorophenoxy)-3-hydroxy-N-phenylbenzamide]	7		> 10	>10	IC50 [2]: > 2 µg/mL; IC50 [3]: > 2 µg/mL
CCCCN(CCCC)C(=O)c1ccc(Oc2ccc(Cl)cc2Cl)c(O)c1 [Compound 30b, 4-(2,4-Dichlorophenoxy)-3-hydroxy-N,N-dibutylbenzamide]	44		> 10	>10	IC50 [2]: 400 nM and 0.166 µg/mL; IC50 [3]: 600 nM and 0.247 µg/mL
O=C(c1ccc(Oc2ccc(Cl)cc2Cl)c(O)c1)N1CCOCC1 [Compound 30c, [4-(2,4-Dichlorophenoxy)-3-hydroxyphenyl](morpholin-4-yl)methanone]	43		> 10	>10	IC50 [2]: > 2 µg/mL; IC50 [3]: > 2 µg/mL
CCCCCCNC(=O)c1ccc(Oc2ccc(Cl)cc2Cl)c(O)c1 [Compound 30d, 4-(2,4-Dichlorophenoxy)-N-hexyl-3-hydroxybenzamide]	30		> 10	>10	IC50 [2]: > 2 µg/mL; IC50 [3]: > 2 µg/mL
Cc1cc(C(=O)NCc2ccc(Oc3ccc(Cl)cc3Cl)c(O)c2)no1 [Compound 33, N-[4-(2,4-Dichlorophenoxy)-3-hydroxybenzyl]-5-methyl-1,2-oxazole-3-carboxamide]	96		10 (≈ 3.93 µg/mL)		
Cc1cc(C(=O)NCc2ccc(Oc3ccc(Cl)cc3O)c(Cl)c2)no1 [Compound 37a, N-[3-Chloro-4-(4-chloro-2-hydroxyphenoxy)benzyl]-5-methyl-1,2-oxazole-3-carboxamide]	88	activity comparable to or better than that of triclosan	5 (≈ 1.97 µg/mL)		
O=C(NCc1ccc(Oc2ccc(Cl)cc2O)c(Cl)c1)c1cc(-c2ccccc2)on1 [Compound 37b, N-[3-Chloro-4-(4-chloro-2-hydroxyphenoxy)benzyl]-5-phenyl-1,2-oxazole-3-carboxamide]	80		> 10		
O=C(NCc1ccc(Oc2ccc(Cl)cc2O)c(Cl)c1)c1ccc2cc(O)ccc2c1 [Compound 37d, N-[3-Chloro-4-(4-chloro-2-hydroxyphenoxy)benzyl]-6-hydroxynaphthalene-2-carboxamide]	89				Activity in the enzyme-based assay (TgENR): Reasonable activity; pIC50 (T. gondii tachyzoites; [4]): < 5.00
Oc1cc(CNc2ccccc2)ccc1Oc1ccc(Cl)cc1Cl [Compound 39a, 2-(2,4-Dichlorophenoxy)-5-[(phenylamino)methyl]phenol]	96		10 (≈ 3.6 µg/mL)	>10	pIC50 (TgENR): 6.89; IC50 [2]: 4.56 µM and 1.64 µg/mL; IC50 [3]: > 2 µg/mL
CCCCCCNCc1ccc(Oc2ccc(Cl)cc2Cl)c(O)c1 [Compound 39c, 2-(2,4-Dichlorophenoxy)-5-[(hexylamino)methyl]phenol]	16	activity comparable to or better than that of triclosan	3 (≈ 1.1 µg/mL)		Activity in the enzyme-based assay (TgENR): completely inactive; IC50 [2]: 2.75 µM and 0.857 µg/mL; IC50 [3]: > 2 µg/mL
CCCCCCNCc1ccc(Oc2ccc(Cl)cc2O)c(Cl)c1 [Compound 41a, 5-Chloro-2-[2-chloro-4-[(hexylamino)methyl]phenoxy]phenol]	25	activity comparable to or better than that of triclosan	1 (≈ 0.368 µg/mL)	>10	Activity in the enzyme-based assay (TgENR): completely inactive
Oc1cc(Cl)ccc1Oc1ccc(CNc2ccccc2)cc1Cl [Compound 41b, 5-Chloro-2-[2-chloro-4-[(phenylamino)methyl]phenoxy]phenol]	94		> 10	>10	
